In ChEMBL document CHEMBL2029233, “Des-acyl ghrelin fragments and analogues promote survival of pancreatic β-cells and human pancreatic islets and prevent diabetes in streptozotocin-treated rats” (2012):
Active and inactive are the calls of the source. The rule behind the calls is not given here.

Columns and labels:
HIT-T15 [1] = test: Antiapoptotic activity in hamster HIT-T15 cells assessed as reduction in IFN-gamma/TNFalpha/IL1beta-induced apoptosis at 100 nM after 24 hrs by Hoechst staining relative to control; format: functional, cell-based; details: Mesocricetus auratus
In short: (§1)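 HIT-T15 cells serum-starved 24 h, then 24 h in serum-free medium with IFN-γ 100 ng/mL, TNF-α 200 ng/mL, IL-1β 10 ng/mL plus peptide. Cells pooled with floating cells, formaldehyde-fixed, ethanol-stored, stained with 10 μg/mL Hoechst 33258. Condensed/fragmented nuclei counted, 500 nuclei in duplicate, n = 3. Reported as percent apoptotic cells.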

HIT-T15 [2] = test: Antiapoptotic activity in hamster HIT-T15 cells assessed as reduction in IFN-gamma/TNFalpha/IL1beta-induced apoptosis at 1 nM after 24 hrs by Hoechst staining relative to control; format: functional, cell-based; details: Mesocricetus auratus; in short: as §1
HIT-T15 [3] = test: Cytoprotective activity in hamster HIT-T15 cells assessed as inhibition of IFN-gamma/TNFalpha/IL1beta-induced cell death after 24 hrs by MTT assay relative to control; format: functional, cell-based; details: Mesocricetus auratus
In short: (§2)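 HIT-T15 cells (5×10^3/well) serum-starved 24 h, then 24 h serum-free with IFN-γ 100 ng/mL, TNF-α 200 ng/mL, IL-1β 10 ng/mL plus peptide (1–100 nM). MTT 1 mg/mL ~1 h, formazan dissolved in DMSO, A570. Reported as percent of cytokine control. Mean ± SE of ≥3 experiments in quadruplicate.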

HIT-T15 [4] = test: Cytoprotective activity in hamster HIT-T15 cells assessed as inhibition of serum starvation-induced cell death at 1 to 100 nM after 24 hrs by MTT assay relative to control; format: functional, cell-based; details: Mesocricetus auratus
In short: (§3)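 Viability by MTT in HIT-T15 cells seeded at 5×10^3/well, serum-starved 24 h, then 24 h more in serum-free medium with peptide (1–100 nM). MTT 1 mg/mL ~1 h, DMSO solubilization, absorbance 570 nm. Expressed as percent of serum-free control. Mean ± SE, ≥3 experiments in quadruplicate.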

HIT-T15 [5] = test: Cytoprotective activity in hamster HIT-T15 cells assessed as inhibition of serum starvation-induced cell death after 24 hrs by MTT assay relative to control; format: functional, cell-based; details: Mesocricetus auratus; in short: as §3
Rattus norvegicus [6] = test: Antidiabetic activity in neonatal Sprague-Dawley rat assessed as inhibition of STZ-induced decrease in plasma insulin level at 30 nmol/kg, sc administered from day 2 to day 9 post STZ-challenge measured after 70 days by RIA relative to control; format: functional, organism-based
In short: (§4)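 Neonatal rats given STZ 100 mg/kg ip in citrate buffer (pH 4.5) on day 1 of birth, then peptide 30 or 100 nmol/kg sc twice daily, days 2–8. Controls received citrate buffer. Killed at day 70. Glucose measured colorimetrically in nonfasted plasma. Plasma and pancreatic (80 mg) insulin measured by RIA. n = 11–21 per group.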

Rattus norvegicus [7] = test: Antidiabetic activity in neonatal Sprague-Dawley rat assessed as decrease in STZ-induced plasma glucose level at 30 nmol/kg, sc administered from day 2 to day 9 post STZ-challenge measured after 70 days by colorimetry relative to control; format: functional, organism-based; in short: as §4
Rattus norvegicus [8] = test: Antidiabetic activity in neonatal Sprague-Dawley rat assessed as inhibition of STZ-induced mortality at 30 nmol/kg, sc administered on day 2 post STZ-challenge measured on day 9 (reference value: 52%); format: functional; parameters: scale not given: the % may be the effect or the level left
Rattus norvegicus [9] = test: Antidiabetic activity in neonatal Sprague-Dawley rat assessed as inhibition of STZ-induced mortality at 100 nmol/kg, sc administered on day 2 post STZ-challenge measured on day 9 (reference value: 52%); format: functional; parameters: scale not given: the % may be the effect or the level left
[10] = biological target: Ras-related C3 botulinum toxin substrate 1 (Homo sapiens) (UniProt P63000); test: Inhibition of Rac1 activation
Pancreatic islet [11] = test: Cytoprotective activity in human pancreatic islet cells assessed as inhibition of serum starvation-induced cell death at 10 to 100 nM after 72 hrs by MTT assay relative to control; format: functional
In short: (§5)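 Human donor islets (>70% purity, 25/well) held 72 h in serum-free medium with peptide, alone or with IFN-γ/TNF-α/IL-1β at 5 ng/mL each. Viability by MTT (1 mg/mL ~1 h, DMSO, 570 nm). Mean ± SE of ≥3 experiments in quadruplicate.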

Rattus norvegicus [12] = test: Antidiabetic activity in neonatal Sprague-Dawley rat assessed as inhibition of STZ-induced decrease in plasma insulin level at 100 nmol/kg, […] post STZ-challenge measured after 70 days by RIA by relative to control; format: functional, organism-based
Rattus norvegicus [13] = test: Antidiabetic activity in neonatal Sprague-Dawley rat assessed as inhibition of STZ-induced decrease in pancreatic insulin level at 100 nmol/kg, sc administered from day 2 to day 9 post STZ-challenge measured after 70 days by RIA by relative to control; format: functional, organism-based; in short: as §4
EPC [14] = test: Cytoprotective activity in human EPC assessed as decrease in H2O2-induced senescence associated beta-galactosidase positive cells at 10 uM after 24 hrs; format: functional
In short: (§6)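 EPCs given test peptides (1 μM or 10 μM) with or without H₂O₂ for 24 h. Cells then fixed in 2% paraformaldehyde for 3 min and stained 24 h at 37 °C with X-gal solution. SA-β-gal-positive cells counted out of 100 at 20× by three investigators.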

EPC [15] = test: Cytoprotective activity in human EPC assessed as decrease in H2O2-induced ROS production after 2 hrs by DCF-DA flow cytometry assay; format: functional
In short: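 Human EPCs from peripheral blood mononuclear cells, cultured 21 days on collagen I in EGM-2. ROS measured by flow cytometry using DCF-DA (0.5 μM final) after 2 h of treatment. H₂O₂ 150 μM as positive control.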

Pancreatic islet [16] = test: Cytoprotective activity in human pancreatic islet cells assessed as inhibition of IFN-gamma/TNFalpha/IL1beta-induced cell death at 10 to 100 nM after 72 hrs by MTT assay relative to control; format: functional; in short: as §5
Rattus norvegicus [17] = test: Antidiabetic activity in neonatal Sprague-Dawley rat assessed as inhibition of STZ-induced decrease in pancreatic insulin level at 30 nmol/kg, […] measured after 70 days by RIA relative to control; format: functional, organism-based
HIT-T15 [18] = test: Antiapoptotic activity in hamster HIT-T15 cells assessed as reduction in IFN-gamma/TNFalpha/IL1beta-induced apoptosis at 10 nM after 24 hrs by Hoechst staining relative to control; format: functional, cell-based; details: Mesocricetus auratus; in short: as §1
HIT-T15 [19] = test: Cytoprotective activity in hamster HIT-T15 cells assessed as inhibition of IFN-gamma/TNFalpha/IL1beta-induced cell death at 1 to 100 nM after 24 hrs by MTT assay relative to control; format: functional, cell-based; details: Mesocricetus auratus; in short: as §2
Rattus norvegicus [20] = test: Antidiabetic activity in neonatal Sprague-Dawley rat assessed as decrease in STZ-induced plasma glucose level at 100 nmol/kg, sc administered from day 2 to day 9 post STZ-challenge measured after 70 days by colorimetry by relative to control; format: functional, organism-based; in short: as §4
Pancreatic islet [21] = test: Cytoprotective activity in human pancreatic islet cells assessed as inhibition of serum starvation-induced cell death at 10 nM after 24 hrs by MTT assay relative to control; format: functional
In short: (§7)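 Human donor islets (purity >70%, 25/well) serum-starved 24 h, then 24 h serum-free with peptide (1–100 nM), alone or with IFN-γ 100 ng/mL, TNF-α 200 ng/mL, IL-1β 10 ng/mL. MTT 1 mg/mL ~1 h, DMSO, A570. Percent of serum-free or cytokine control. ≥3 experiments in quadruplicate.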

EPC [22] = test: Cytoprotective activity in human EPC assessed as decrease in H2O2-induced senescence associated beta-galactosidase positive cells at 1 uM after 24 hrs; format: functional; in short: as §6
Pancreatic islet [23] = test: Cytoprotective activity in human pancreatic islet cells assessed as inhibition of IFN-gamma/TNFalpha/IL1beta-induced cell death at 10 nM after 24 hrs by MTT assay relative to control; format: functional; in short: as §7
Pancreatic islet [24] = test: Cytoprotective activity in human pancreatic islet cells assessed as inhibition of IFN-gamma/TNFalpha/IL1beta-induced cell death at 1 nM after 24 hrs by MTT assay relative to control; format: functional; in short: as §7
Pancreatic islet [25] = test: Cytoprotective activity in human pancreatic islet cells assessed as inhibition of serum starvation-induced cell death at 1 nM after 24 hrs by MTT assay relative to control; format: functional; in short: as §7
Pancreatic islet [26] = test: Cytoprotective activity in human pancreatic islet cells assessed as inhibition of serum starvation-induced cell death at 100 nM after 24 hrs by MTT assay relative to control; format: functional; in short: as §7
Pancreatic islet [27] = test: Cytoprotective activity in human pancreatic islet cells assessed as inhibition of IFN-gamma/TNFalpha/IL1beta-induced cell death at 100 nM after 24 hrs by MTT assay relative to control; format: functional; in short: as §7

## CC(C)[C@H](NC(=O)[C@H](CCCNC(=N)N)NC(=O)[C@H](CCC(N)=O)NC(=O)[C@H](Cc1cnc[nH]1)NC(=O)[C@H](CCC(=O)O)NC(=O)[C@@H]1CCCN1C(=O)[C@@H](N)CO)C(=O)N[C@@H](CCC(N)=O)C(N)=O
HIT-T15 [1]
  Activity: Active
HIT-T15 [2]
  Activity: Active
HIT-T15 [3]
  Activity: Dose-dependent effect
HIT-T15 [4]
  Activity: Active
HIT-T15 [5]
  Activity: Dose-dependent effect
Rattus norvegicus [6]
  Activity: Active
Rattus norvegicus [7]
  Activity: Active
Rattus norvegicus [8]
  Activity: 71%
Rattus norvegicus [9]
  Activity: 89%
[10]
  inhibition: Active
Pancreatic islet [11]
  Activity: Active
Rattus norvegicus [12]
  Activity: Active
Rattus norvegicus [13]
  Activity: Active
EPC [14]
  Activity: Active
EPC [15]
  Activity: Active
Pancreatic islet [16]
  Activity: Active
Rattus norvegicus [17]
  Activity: Active
HIT-T15 [18]
  Activity: Active
HIT-T15 [19]
  Activity: Active
Rattus norvegicus [20]
  Activity: Active

## CC(C)C[C@H](NC(=O)[C@H](CCCCN)NC(=O)[C@H](C)NC(=O)[C@@H]1CCCN1C(=O)[C@@H]1CCCN1C(=O)[C@H](CCCCN)NC(=O)[C@H](CCCCN)NC(=O)[C@H](CO)NC(=O)[C@H](CCC(=O)O)NC(=O)[C@H](CCCCN)NC(=O)[C@H](CCCNC(=N)N)NC(=O)[C@H](CCC(N)=O)NC(=O)[C@H](CCC(N)=O)NC(=O)[C@@H](NC(=O)[C@H](CCCNC(=N)N)NC(=O)[C@H](CCC(N)=O)NC(=O)[C@H](Cc1cnc[nH]1)NC(=O)[C@H](CCC(=O)O)NC(=O)[C@@H]1CCCN1C(=O)[C@H](CO)NC(=O)[C@H](CC(C)C)NC(=O)[C@H](Cc1ccccc1)NC(=O)[C@H](CO)NC(=O)[C@H](CO)NC(=O)CN)C(C)C)C(=O)N[C@@H](CCC(N)=O)C(=O)N1CCC[C@H]1C(=O)N[C@@H](CCCNC(=N)N)C(=O)O
HIT-T15 [1]
  Activity: Active
Pancreatic islet [21]
  Activity: Active
HIT-T15 [2]
  Activity: Active
EPC [22]
  Activity: Active
HIT-T15 [3]
  Activity: Dose-dependent effect
HIT-T15 [4]
  Activity: Active
Pancreatic islet [23]
  Activity: Active
Pancreatic islet [24]
  Activity: Active
HIT-T15 [5]
  Activity: Dose-dependent effect
Rattus norvegicus [6]
  Activity: Active
Rattus norvegicus [7]
  Activity: Active
Rattus norvegicus [8]
  Activity: 72%
Pancreatic islet [11]
  Activity: Active
Pancreatic islet [25]
  Activity: inactive
Pancreatic islet [26]
  Activity: Active
EPC [15]
  Activity: Active
Pancreatic islet [16]
  Activity: Active
Pancreatic islet [27]
  Activity: Active
Rattus norvegicus [17]
  Activity: Active
HIT-T15 [18]
  Activity: Active
HIT-T15 [19]
  Activity: Active
